{"source": "ChEMBL document CHEMBL4354840", "about": "“Discovery of a Small Side Cavity in Sphingosine Kinase 2 that Enhances Inhibitor Potency and Selectivity” (J Med Chem, 2020)", "key": {"[1]": {"biological_target": "T1, Sphingosine kinase 2 (Homo sapiens) (UniProt Q9NRA0)", "T1 sequence (whole entry)": "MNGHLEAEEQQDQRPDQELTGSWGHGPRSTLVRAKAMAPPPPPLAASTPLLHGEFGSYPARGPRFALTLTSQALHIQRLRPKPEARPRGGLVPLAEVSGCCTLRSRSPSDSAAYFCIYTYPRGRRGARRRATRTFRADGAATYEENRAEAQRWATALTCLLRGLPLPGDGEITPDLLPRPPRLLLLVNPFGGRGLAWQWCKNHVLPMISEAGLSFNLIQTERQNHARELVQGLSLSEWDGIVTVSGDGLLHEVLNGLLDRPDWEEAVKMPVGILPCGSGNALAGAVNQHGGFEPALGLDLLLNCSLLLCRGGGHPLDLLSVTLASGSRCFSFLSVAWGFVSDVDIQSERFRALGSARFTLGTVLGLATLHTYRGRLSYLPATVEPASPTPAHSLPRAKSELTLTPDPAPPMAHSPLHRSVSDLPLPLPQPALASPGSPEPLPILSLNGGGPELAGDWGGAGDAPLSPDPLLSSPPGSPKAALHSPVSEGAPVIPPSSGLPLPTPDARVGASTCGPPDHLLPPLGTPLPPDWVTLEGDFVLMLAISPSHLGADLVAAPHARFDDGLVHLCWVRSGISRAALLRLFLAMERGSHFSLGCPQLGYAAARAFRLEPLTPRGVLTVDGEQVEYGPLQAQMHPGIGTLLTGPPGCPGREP", "experiment": "Inhibition of recombinant human SphK2 transfected in HEK293T cells at 0.3 uM using D-erythro-sphingosine as substrate incubated for 20 mins in presence of [gamma32P]-ATP by liquid scintillation counting method relative to control", "format": "cell-based", "in_short": "(§1)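 Human SphK2 recombinant protein isolated from cell lysate. Reaction contained 10 μM sphingosine and 250 μM γ-[32P]ATP, with or without inhibitor. Product was read by scintillation counting. Activity is expressed as % of the no-inhibitor control. Compounds were tested at 1.0 and 0.3 μM in triplicate.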"}, "Sphingosine kinase 2 [2]": {"biological_target": "T2, Sphingosine kinase 2 (Homo sapiens, UniProt Q9NRA0)", "T2 sequence (Q9NRA0 whole entry)": "T1 sequence (whole entry)", "experiment": "Inhibition of recombinant human SphK2 expressed in baculovirus infected Sf9 cells assessed as decrease in [33P]S1P production using varying level of D-erythro-sphingosine as substrate in presence of [gamma33P]-ATP by scintillation proximity assay"}, "Saccharomyces cerevisiae": {"system": "Saccharomyces cerevisiae", "experiment": "Toxicity against Saccharomyces cerevisiae KYA1 assessed as cell death at >3 uM incubated for 24 to 48 hrs", "format": "organism-based", "conditions": "in vivo"}, "[3]": {"biological_target": "T1, Sphingosine kinase 2 (Homo sapiens)", "experiment": "Inhibition of recombinant human SphK2 transfected in HEK293T cells at 1 uM using D-erythro-sphingosine as substrate incubated for 20 mins in presence of [gamma32P]-ATP by liquid scintillation counting method relative to control", "in_short": "as §1"}, "Mus musculus [4]": {"system": "Mus musculus", "experiment": "In vivo inhibition of SphK2 in C57BL/6 mouse assessed as Cmax required for two-fold increase in sphingosine-1-phosphate level in blood at 10 mg/kg, ip administered as single dose measured after 4 hrs by LC-MS/MS analysis", "format": "functional, organism-based", "set-up": "dose 10 mg/kg", "in_short": "(§2)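 Male C57BL/6 mice, 8–10 weeks old, received a single i.p. dose of vehicle or 10 mg/kg inhibitor in 2% hydroxypropyl-β-cyclodextrin. Retro-orbital whole blood was taken at 0.5, 1, 2, 4, 6 and 8 h. 10 μL of blood was analysed by LC/MS for S1P and compound. Groups were compared to vehicle by unpaired t-test.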"}, "Mus musculus [5]": {"system": "Mus musculus", "experiment": "In vivo inhibition of SphK2 in C57BL/6 mouse assessed as increase in sphingosine-1-phosphate level in blood at 10 mg/kg, ip administered as single dose and measured at 4 hrs post-treatment by LC-MS/MS analysis relative to control", "format": "functional", "in_short": "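Male C57BL/6 mice, 8–10 weeks old, given one i.p. injection of 10 mg/kg or vehicle (2% hydroxypropyl-β-cyclodextrin). Whole blood taken from the retro-orbital sinus at 0.5, 1, 2, 4, 6 and 8 h. 10 μL of blood processed for S1P by LC-MS/MS. S1P compared with vehicle-injected controls by unpaired t-test.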"}, "Mus musculus [6]": {"system": "Mus musculus", "experiment": "In vivo inhibition of SphK2 in C57BL/6 mouse assessed as increase in sphingosine-1-phosphate level in blood at 10 mg/kg, ip administered as single dose and measured upto 6 hrs post-treatment by LC-MS/MS analysis", "format": "functional, organism-based", "in_short": "as §2"}, "Rattus norvegicus": {"system": "Rattus norvegicus", "experiment": "Decrease in sphingosine-1-phosphate level in rat blood at 10 mg/kg relative to control", "format": "functional"}, "Sphingosine kinase 2 [7]": {"biological_target": "T3, Sphingosine kinase 2 (Mus musculus, UniProt Q9JIA7)", "T3 sequence (Q9JIA7 whole entry)": "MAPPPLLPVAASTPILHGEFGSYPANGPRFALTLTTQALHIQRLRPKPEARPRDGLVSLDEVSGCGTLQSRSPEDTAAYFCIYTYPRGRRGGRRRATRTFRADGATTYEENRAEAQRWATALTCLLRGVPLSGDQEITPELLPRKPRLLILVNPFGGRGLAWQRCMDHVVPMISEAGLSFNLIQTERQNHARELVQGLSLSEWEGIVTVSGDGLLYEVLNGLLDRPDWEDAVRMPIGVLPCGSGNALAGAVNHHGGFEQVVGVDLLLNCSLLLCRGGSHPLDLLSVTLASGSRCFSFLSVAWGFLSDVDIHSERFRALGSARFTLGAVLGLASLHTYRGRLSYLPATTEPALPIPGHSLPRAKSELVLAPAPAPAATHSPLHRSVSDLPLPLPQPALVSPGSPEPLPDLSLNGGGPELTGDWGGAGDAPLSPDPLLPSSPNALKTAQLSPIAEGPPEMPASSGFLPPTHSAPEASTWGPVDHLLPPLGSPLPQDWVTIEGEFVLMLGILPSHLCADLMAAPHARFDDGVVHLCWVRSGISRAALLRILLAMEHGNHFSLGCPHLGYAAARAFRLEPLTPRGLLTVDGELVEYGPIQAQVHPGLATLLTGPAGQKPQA", "experiment": "Inhibition of recombinant mouse SphK2 expressed in baculovirus infected Sf9 insect cells using D-erythro-sphingosine as substrate measured after 30 mins in presence of [gamma32P]-ATP by liquid scintillation counting method"}}, "note": "Active and inactive are the calls of the source. The rule behind the calls is not given here."}
{"smiles": "Cl.N=C(N)N1CCC[C@H]1c1nc(-c2ccc(OCc3ccc(C(F)(F)F)cc3)c(C3CC3)c2)no1", "values": [{"measurement": "inhibition", "setting": "[1]", "value": 52, "unit": "%"}, {"measurement": "Ki", "setting": "Sphingosine kinase 2 [2]", "value": 186, "unit": "nM"}, {"measurement": "Activity", "setting": "Saccharomyces cerevisiae", "value": "Toxic"}]}
{"smiles": "Cc1cc(-c2noc([C@@H]3CCCN3C(=N)N)n2)ccc1OCc1ccc(C(F)(F)F)cc1", "values": [{"measurement": "inhibition", "setting": "[1]", "value": 3, "unit": "%"}]}
{"smiles": "N=C(N)N1CCC[C@H]1c1nc(-c2ccc(OCc3ccc(C(F)(F)F)cc3)c(-c3ccc(F)cc3)c2)no1", "values": [{"measurement": "inhibition", "setting": "[1]", "value": 31, "unit": "%"}]}
{"smiles": "N=C(N)N1CCC[C@H]1c1nc(-c2ccc(OCc3ccc(C(F)(F)F)cc3)cc2Cl)no1", "values": [{"measurement": "inhibition", "setting": "[1]", "value": 40, "unit": "%"}]}
{"smiles": "CCCCCCCCOc1ccc(-c2noc([C@@H]3CCCN3C(=N)N)n2)cc1", "values": [{"measurement": "inhibition", "setting": "[3]", "value": 8, "unit": "%"}, {"measurement": "inhibition", "setting": "[1]", "value": 3, "unit": "%"}]}
{"smiles": "N=C(N)N1CCC[C@H]1c1nc(-c2ccc(OCc3ccc(C(F)(F)F)cc3)c(-c3ccc(C(F)(F)F)cc3)c2)no1", "values": [{"measurement": "inhibition", "setting": "[1]", "value": 12, "unit": "%"}]}
{"smiles": "C=CCc1cc(-c2noc([C@@H]3CCCN3C(=N)N)n2)ccc1OCc1ccc(C(F)(F)F)cc1.Cl", "values": [{"measurement": "inhibition", "setting": "[1]", "value": 59, "unit": "%"}, {"measurement": "Activity", "setting": "Saccharomyces cerevisiae", "value": "Toxic"}]}
{"smiles": "N=C(N)N1CCC[C@H]1c1nc(-c2ccc(OCc3ccc(C(F)(F)F)cc3)c(Br)c2)no1", "values": [{"measurement": "inhibition", "setting": "[1]", "value": 24, "unit": "%"}]}
{"smiles": "Cl.N=C(N)N1CCC[C@H]1c1nc(-c2ccc(OCc3ccc(C(F)(F)F)cc3)c(C(F)(F)F)c2)no1", "values": [{"measurement": "inhibition", "setting": "[3]", "value": 77, "unit": "%"}, {"measurement": "inhibition", "setting": "[1]", "value": 65, "unit": "%"}, {"measurement": "Ki", "setting": "Sphingosine kinase 2 [2]", "value": 89, "unit": "nM"}, {"measurement": "Cmax", "setting": "Mus musculus [4]", "value": 8, "unit": "µM"}, {"measurement": "fold change (FC)", "setting": "Mus musculus [5]", "value": 2}, {"measurement": "inhibition", "setting": "Mus musculus [6]", "value": "Active"}, {"measurement": "Activity", "setting": "Saccharomyces cerevisiae", "value": "Toxic"}]}
{"smiles": "CCCCCCCCc1ccc(-c2noc(C[C@@H]3CCCN3C(=N)N)n2)cc1", "values": [{"measurement": "inhibition in vivo at 10 mg/kg", "setting": "Rattus norvegicus", "value": 80, "unit": "%"}]}
{"smiles": "CC(C)c1cc(-c2noc([C@@H]3CCCN3C(=N)N)n2)ccc1OCc1ccc(C(F)(F)F)cc1.Cl", "values": [{"measurement": "inhibition", "setting": "[1]", "value": 67, "unit": "%"}, {"measurement": "Ki", "setting": "Sphingosine kinase 2 [2]", "value": 192, "unit": "nM"}, {"measurement": "Activity", "setting": "Saccharomyces cerevisiae", "value": "Toxic"}]}
{"smiles": "N=C(N)N1CCC[C@H]1c1nc(-c2ccc(OCc3ccc(C(F)(F)F)cc3)cc2C(F)(F)F)no1", "values": [{"measurement": "inhibition", "setting": "[1]", "value": 35, "unit": "%"}]}
{"smiles": "CCCCCCCCOc1ccc(-c2noc([C@@H]3CCCN3C(=N)N)n2)cc1C(F)(F)F", "values": [{"measurement": "Ki", "setting": "Sphingosine kinase 2 [7]", "value": 400, "unit": "nM"}]}
{"smiles": "CCc1cc(-c2noc([C@@H]3CCCN3C(=N)N)n2)ccc1OCc1ccc(C(F)(F)F)cc1.Cl", "values": [{"measurement": "inhibition", "setting": "[1]", "value": 42, "unit": "%"}, {"measurement": "Activity", "setting": "Saccharomyces cerevisiae", "value": "Toxic"}]}
{"smiles": "N=C(N)N1CCC[C@H]1c1nc(-c2ccc(OCc3ccc(C(F)(F)F)cc3)c(-c3ccncc3)c2)no1", "values": [{"measurement": "inhibition", "setting": "[1]", "value": 8, "unit": "%"}]}
{"smiles": "CCCc1cc(-c2noc([C@@H]3CCCN3C(=N)N)n2)ccc1OCc1ccc(C(F)(F)F)cc1.Cl", "values": [{"measurement": "inhibition", "setting": "[1]", "value": 60, "unit": "%"}, {"measurement": "Ki", "setting": "Sphingosine kinase 2 [2]", "value": 201, "unit": "nM"}, {"measurement": "Activity", "setting": "Saccharomyces cerevisiae", "value": "Toxic"}]}
{"smiles": "COc1cc(-c2noc([C@@H]3CCCN3C(=N)N)n2)ccc1OCc1ccc(C(F)(F)F)cc1", "values": [{"measurement": "inhibition", "setting": "[1]", "value": 15, "unit": "%"}]}
{"smiles": "N=C(N)N1CCC[C@H]1c1nc(-c2ccc(OCc3ccc(C(F)(F)F)cc3)c(Cl)c2)no1", "values": [{"measurement": "inhibition", "setting": "[1]", "value": 33, "unit": "%"}]}
{"smiles": "N=C(N)N1CCC[C@H]1c1nc(-c2ccc(OCc3ccc(C(F)(F)F)cc3)c([N+](=O)[O-])c2)no1", "values": [{"measurement": "inhibition", "setting": "[1]", "value": 33, "unit": "%"}]}
{"smiles": "Cc1cc(-c2noc([C@@H]3CCCN3C(=N)N)n2)cc(C)c1OCc1ccc(C(F)(F)F)cc1", "values": [{"measurement": "inhibition", "setting": "[1]", "value": 23, "unit": "%"}]}
{"smiles": "N=C(N)N1CCC[C@H]1c1nc(-c2ccc(OCc3ccc(C(F)(F)F)cc3)cc2)no1", "values": [{"measurement": "inhibition", "setting": "[1]", "value": 2, "unit": "%"}]}
{"smiles": "N=C(N)N1CCC[C@H]1c1nc(-c2ccc(OCc3ccc(C(F)(F)F)cc3)c(-c3ccccc3)c2)no1", "values": [{"measurement": "inhibition", "setting": "[1]", "value": 28, "unit": "%"}]}
{"smiles": "CC(C)(C)c1cc(-c2noc([C@@H]3CCCN3C(=N)N)n2)ccc1OCc1ccc(C(F)(F)F)cc1.Cl", "values": [{"measurement": "inhibition", "setting": "[1]", "value": 66, "unit": "%"}, {"measurement": "Ki", "setting": "Sphingosine kinase 2 [2]", "value": 197, "unit": "nM"}, {"measurement": "Activity", "setting": "Saccharomyces cerevisiae", "value": "Toxic"}]}
{"smiles": "N=C(N)N1CCC[C@H]1c1nc(-c2ccc(OCc3ccc(C(F)(F)F)cc3)c(F)c2)no1", "values": [{"measurement": "inhibition", "setting": "[1]", "value": 23, "unit": "%"}]}
